These results are taken from ChEMBL document CHEMBL3108779, “Pyrronazols, metabolites from the myxobacteria Nannocystis pusilla and N. exedens, are unusual chlorinated pyrone-oxazole-pyrroles” (J Nat Prod, 2014).

In series [1] the test system is Mycolicibacterium diernhoferi. As to the kind of experiment: Antibacterial activity against Mycobacterium diernhoferi DSM 43542 assessed as growth inhibition after 24 to 48 hrs. In kind it is functional.
The test system of a further series is Nocardia sp. As to the kind of experiment: Antibacterial activity against Nocardia sp. DSM 43069 assessed as growth inhibition after 24 to 48 hrs. In kind it is functional.
The next series has as its system Paenibacillus polymyxa. As to the kind of experiment: Antibacterial activity against Paenibacillus polymyxa DSM 36 assessed as growth inhibition after 24 to 48 hrs. In kind it is functional.
A further series relates to Mucor hiemalis. Description: Antifungal activity against Mucor hiemalis DSM 2656 assessed as growth inhibition after 24 to 48 hrs. In kind it is functional. The method in brief:
(§1)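 Fungi pre-grown at 30 °C and 160 rpm for 24−48 h. Tested by 1:1 serial dilution in 96-well microtiter plates in MYC medium (1.0% glucose, 1.0% phytone peptone, 50 mM HEPES, pH 7.0). MIC was the lowest concentration preventing visible growth.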

Series [2] in a line: Antifungal activity against Trichosporon oleaginosus DSM 11815 assessed as growth inhibition after 24 to 48 hrs. The settings on record: Cutaneotrichosporon oleaginosum. In kind it is functional. The method in brief:
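Yeast pre-grown at 30 °C and 160 rpm for 24−48 h, then adjusted to OD548 0.1. Tested by 1:1 serial dilution in 96-well plates in MYC medium (1.0% glucose, 1.0% phytone peptone, 50 mM HEPES, pH 7.0). MIC was the lowest concentration preventing visible growth.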

For another series, the system named is Wickerhamomyces anomalus. As to the kind of experiment: Antifungal activity against Wickerhamomyces anomalus DSM 6766 assessed as growth inhibition after 24 to 48 hrs. In kind it is functional. The method in brief: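 Yeast grown at 30 °C, 160 rpm for 24−48 h and adjusted to OD548 0.1, then tested by 1:1 serial dilution in MYC medium (1.0% glucose, 1.0% phytone peptone, 50 mM HEPES, pH 7.0) in 96-well plates. MIC taken as the lowest concentration preventing visible growth.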

A further series concerns Aspergillus flavus. Description: Antifungal activity against Aspergillus flavus DSM 1959 assessed as growth inhibition after 24 to 48 hrs. In kind it is functional. The method in brief: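 Fungus grown at 30 °C, 160 rpm for 24−48 h, then tested by 1:1 serial dilution in MYC medium (1.0% glucose, 1.0% phytone peptone, 50 mM HEPES, pH 7.0) in 96-well plates. MIC read as the lowest concentration preventing visible growth.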

Another series relates to Aspergillus fumigatus. As to the kind of experiment: Antifungal activity against Aspergillus fumigatus DSM 15966 assessed as growth inhibition after 24 to 48 hrs. In kind it is functional. A digest of the protocol: as §1
The subject of series [3] is Chromobacterium violaceum. Description: Antibacterial activity against Chromobacterium violaceum DSM 30191 assessed as growth inhibition after 24 to 48 hrs. In kind it is functional.
The subject of a further series is A549. As to the kind of experiment: Cytotoxicity against human A549 cells after 5 days by MTT assay. In kind it is functional. The settings on record: A549, 120 h, read-out: LD50 (the source's name). A digest of the protocol: (§2)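 A549, KB-3-1 and mouse fibroblast L929 cells cultured in DMEM plus 10% FBS at 37 °C, 10% CO2. IC50 determined by MTT assay in 96-well microplates; methanol served as negative control.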
On the technique in general: Tetrazolium dyes change colour on reduction, which living cells bring about.

The test system of the next series is SK-OV-3. Description: Cytotoxicity against human SKOV3 cells after 5 days by MTT assay. In kind it is functional. To be noted: SK-OV-3, 120 h, read-out: LD50 (the source's name). The method in brief:
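Human ovarian carcinoma SKOV3 cells maintained in McCoy's medium with 10% FBS, 37 °C, 10% CO2. IC50 obtained from MTT assay in 96-well plates, with methanol as negative control.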

Series [4] in a line: Cytotoxicity against HUVEC after 5 days by MTT assay. In kind it is cell-based. The settings on record: human, HUVEC cells. The method in brief:
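Nontransformed HUVEC kept in EBM-2 with 10% FBS at 37 °C under 10% CO2. MTT read-out in 96-well plates gives the IC50, with methanol as negative control.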

The subject of a further series is Mycobacterium sp. Description: Antibacterial activity against Mycobacterium sp. DSM 43270 assessed as growth inhibition after 24 to 48 hrs. In kind it is functional.
Series [5] in a line: Cytotoxicity against human KB3-1 cells after 5 days by MTT assay. In kind it is functional. To be noted: KB 3-1, 120 h, read-out: LD50 (the source's name). The method in brief: as §2
A further series deals with L929. As to the kind of experiment: Cytotoxicity against mouse L929 cells after 5 days by MTT assay. In kind it is functional. The settings on record: L929, 120 h, read-out: LD50 (the source's name). The method in brief:
as §2

In brackets after ≈: the same amount, converted by molar mass. Activity calls are given as the source filed them. No cut-off for these calls is given here. A value given as a limit tells only on which side of the number the result lay.

Turning to `OC[C@H]1O[C@H](Oc2cccc3nc4c(O)cccc4nc23)[C@@H](O)[C@@H]1O`, the values for the MIC (in series [1]; with Aspergillus fumigatus) were 66.6 µg/mL (≈ 193 µM) and 33.3 µg/mL (≈ 96.7 µM), respectively. The MIC entry (with Nocardia sp.; with Paenibacillus polymyxa; with Mucor hiemalis; in series [2]; in the series on Wickerhamomyces anomalus; with Aspergillus flavus) was “inactive” throughout. The MIC result in [3] is “inactive”.
As to `C[C@@H]1[C@H](O)[C@@H](C)/C=C/C=C/C=C/C=C/C=C/C=C/C=C/[C@H](O[C@@H]2O[C@H](C)[C@@H](O)[C@H](N)[C@@H]2O)C[C@@H]2O[C@](O)(C[C@@H](O)C[C@@H](O)[C@H](O)CC[C@@H](O)C[C@@H](O)CC(=O)O[C@H]1C)C[C@H](O)[C@H]2C(=O)O` [AMPHOTERICIN B], the MIC in the series on Aspergillus flavus was 1 µg/mL (≈ 1.08 µM); with Aspergillus fumigatus it was less than 0.52 µg/mL.
As to `C[C@@H]1[C@H](O)[C@@H](C)/C=C/C=C/CC/C=C/C=C/C=C/C=C/[C@H](O[C@@H]2O[C@H](C)[C@@H](O)[C@H](N)[C@@H]2O)C[C@@H]2O[C@](O)(C[C@@H](O)[C@H](O)CC[C@@H](O)C[C@@H](O)C[C@@H](O)CC(=O)O[C@H]1C)C[C@H](O)[C@H]2C(=O)O.O`, the MIC in the series with Mucor hiemalis worked out at 2.1 µg/mL; in the series on Wickerhamomyces anomalus (Hansenula anomala), 0.52 µg/mL.
On to `COC1=CC(=O)O[C@H](c2coc(/C(=C/c3ccc(Cl)[nH]3)CO)n2)[C@@H]1C`, for which the MIC entry (in series [1]; with Nocardia sp.; in the series on Mycobacterium sp.; in the series with Paenibacillus polymyxa; in series [2]; with Wickerhamomyces anomalus) was “inactive” each time. The MIC entry (in the series on Aspergillus flavus; in the series with Aspergillus fumigatus; in [3]) was “inactive” in each case. Besides, the CC50 in the series with A549 is greater than 27.1 µM; in the series on SK-OV-3, greater than 27.4 µM; in series [5], greater than 27.4 µM; in the series with L929, greater than 27.4 µM. The IC50 at 120 h in [4] is greater than 27.4 µM. Besides, in the series on Mucor hiemalis, the MIC was found to be 33.3 µg/mL (≈ 91.3 µM).
Take `Oc1cccc2nc3c(O)cccc3nc12`: the MIC in [1] is 33.3 µg/mL (≈ 157 µM); with Nocardia sp. it was 33.3 µg/mL (≈ 157 µM); with Mycobacterium sp., 66.7 µg/mL (≈ 314 µM); in the series with Paenibacillus polymyxa it was 66.7 µg/mL (≈ 314 µM); with Mucor hiemalis it was 33.3 µg/mL (≈ 157 µM); in the series with Wickerhamomyces anomalus (Hansenula anomala), 33.3 µg/mL (≈ 157 µM). Besides, the MIC in [3] was found to be 66.7 µg/mL (≈ 314 µM). The CC50 in the series with A549 stood at 5.65 µM; with SK-OV-3 it was 2.59 µM; in series [5], 5.81 µM; with L929, 11.3 µM. Also, the 50% inhibitory concentration (IC50) at 120 h in series [4] amounted to 3.81 µM. Further, the MIC result (in series [2]; in the series on Aspergillus flavus; in the series with Aspergillus fumigatus) was “inactive” in each case.
Consider `CN[C@@H]1[C@H](O[C@H]2[C@H](O[C@H]3[C@H](O)[C@@H](O)[C@H](N=C(N)N)[C@@H](O)[C@@H]3N=C(N)N)O[C@@H](C)[C@]2(O)C=O)O[C@@H](CO)[C@H](O)[C@H]1O.CN[C@@H]1[C@H](O[C@H]2[C@H](O[C@H]3[C@H](O)[C@@H](O)[C@H](N=C(N)N)[C@@H](O)[C@@H]3N=C(N)N)O[C@@H](C)[C@]2(O)C=O)O[C@@H](CO)[C@H](O)[C@H]1O.O=S(=O)(O)O.O=S(=O)(O)O.O=S(=O)(O)O` [STREPTOMYCIN SULFATE], for which the MIC is less than 0.52 µg/mL in series [1]; less than 0.52 µg/mL with Nocardia sp.; 2.1 µg/mL with Mycobacterium sp.; 0.1 µg/mL in series [2]; 2.1 µg/mL in series [3].
On to `CN(C)[C@@H]1C(O)=C(C(N)=O)C(=O)[C@@]2(O)C(O)=C3C(=O)c4c(O)cccc4[C@@](C)(O)[C@H]3[C@H](O)[C@@H]12.Cl` [OXYTETRACYCLINE HYDROCHLORIDE], for which the MIC with Paenibacillus polymyxa was 6.7 µg/mL.

A word on the MIC: it is the least concentration at which growth counts as inhibited. One may read the IC50 as the midpoint of a concentration-inhibition curve. Read a high IC50 as lower potency.
